Measurements of several laboratories.
Values after ≈ are worked out from the molar mass of the structure shown.
Method: broth dilution

`O=C1OC[C@H]2OC(O)[C@H](O)[C@@H](O)[C@@H]2OC(=O)c2cc(O)c(O)c(O)c2-c2c(O)c(O)c3oc(=O)c4c(c(O)c(O)c5oc(=O)c2c3c54)-c2c1cc(O)c(O)c2O` (mixture of isomers) gave an MIC of 100 µg/mL (Streptococcus sobrinus; microbial growth; 24 h).
With `Cc1ccc(C(C)C)c(OC2=C(Cl)C(=O)c3ccccc3C2=O)c1` the MIC was 10 µg/mL (≈ 29.3 µM) (Aspergillus niger; microbial growth).
The MIC of `C/C(=N\C(=O)/N=C(\C)c1c(O)c2ccccc2oc1=O)c1c(O)c2ccccc2oc1=O` is reported as 125 µg/mL (≈ 289 µM) (Aspergillus niger; microbial growth; 48 h).
With `O=C(Nc1cccc(Cl)c1)c1ccc(COC(Cn2ccnc2)c2ccc(Cl)cc2Cl)cc1` (centres unmarked) the MIC80 was 0.06 µg/mL (≈ 0.12 µM) (Lodderomyces parapsilosis; microbial growth).
With `Oc1cc(O)c2c(c1)O[C@H](c1cc(O)c(O)c(O)c1)[C@@H](O)C2` the MIC was 100 µg/mL (≈ 327 µM) (Streptococcus sobrinus; microbial growth; 24 h).
`O=C(Nc1ccc2ccccc2c1)c1ccc(COC(Cn2ccnc2)c2ccc(Cl)cc2Cl)cc1` (centres unmarked) has an MIC80 of 32 µg/mL (≈ 62 µM) (Lodderomyces parapsilosis; microbial growth).
With `C[C@@H]1O[C@@H](OC[C@H]2O[C@@H](Oc3c(-c4ccc(O)c(O)c4)oc4cc(O)cc(O)c4c3=O)[C@H](O)[C@@H](O)[C@@H]2O)[C@H](O)[C@H](O)[C@H]1O` the MBC was 400 µg/mL (≈ 655 µM) (Streptococcus sobrinus; microbial killing).
With `C[C@@H]1O[C@@H]1P(=O)(O)O` the MIC was 31.2 µg/mL (Neisseria gonorrhoeae; microbial growth; ATCC49226).
With `O=C(Nc1ccc(F)cc1)c1ccc(COC(Cn2ccnc2)c2ccc(Cl)cc2Cl)cc1` (centres unmarked) the MIC80 was 0.125 µg/mL (≈ 0.258 µM) (Lodderomyces parapsilosis; microbial growth).
For `C/C(=N\C(=N)/N=C(\C)c1c(O)c2ccccc2oc1=O)c1c(O)c2ccccc2oc1=O`, the MIC was 62.5 µg/mL (≈ 145 µM) (Aspergillus niger; microbial growth; 48 h).
For `O=C(Nc1cccc(F)c1)c1ccc(COC(Cn2ccnc2)c2ccc(Cl)cc2Cl)cc1` (centres unmarked), the MIC80 was 0.125 µg/mL (≈ 0.258 µM) (Lodderomyces parapsilosis; microbial growth).
`CC(=O)N1CCN(c2ccc(OCC3COC(Cn4ccnc4)(c4ccc(Cl)cc4Cl)O3)cc2)CC1` (centres unmarked) has an MIC of 7.8 µg/mL (≈ 14.7 µM) (Aspergillus niger; microbial growth; 48 h).
With `O=C(O[C@@H]1O[C@@H]2COC(=O)c3cc(O)c(O)c(O)c3-c3c(cc(O)c(O)c3O)C(=O)O[C@H]([C@H]1O)[C@@H]2O)c1cc(O)c(O)c(O)c1` the MBC was 400 µg/mL (≈ 630 µM) (Streptococcus sobrinus; microbial killing).
With `O=C(Nc1ccc(C(F)(F)F)cc1)c1ccc(COC(Cn2ccnc2)c2ccc(Cl)cc2Cl)cc1` (centres unmarked) the MIC80 was 0.06 µg/mL (≈ 0.112 µM) (Lodderomyces parapsilosis; microbial growth).
`O=c1oc2c(O)c(O)cc3c(=O)oc4c(O)c(O)cc1c4c23` has an MBC of 200 µg/mL (≈ 662 µM) (Streptococcus sobrinus; microbial killing).
`C/C(=N\C(=S)/N=C(\C)c1c(O)c2ccccc2oc1=O)c1c(O)c2ccccc2oc1=O` gave an MIC of 3.9 µg/mL (≈ 8.7 µM) (Aspergillus niger; microbial growth; 48 h).
`O=C1O[C@H]2[C@@H]3OC(=O)c4cc(O)c(O)c(O)c4-c4c(O)c(O)c5oc(=O)c6c(c(O)c(O)c7oc(=O)c4c5c76)-c4c(cc(O)c(O)c4O)C(=O)OC[C@H]3OC(O)[C@@H]2OC(=O)c2cc(O)c(O)c(O)c2-c2c1cc(O)c(O)c2O` (mixture of isomers) gave an MBC of 200 µg/mL (Streptococcus sobrinus; microbial killing).
For `C/C(=N\NC(=O)/N=C(\C)c1c(O)c2ccccc2oc1=O)c1c(O)c2ccccc2oc1=O`, the MIC was 125 µg/mL (≈ 279 µM) (Aspergillus niger; microbial growth; 48 h).
`O=C(Nc1ccc2[nH]ccc2c1)c1ccc(COC(Cn2ccnc2)c2ccc(Cl)cc2Cl)cc1` (centres unmarked) gave an MIC80 of 32 µg/mL (≈ 63.3 µM) (Lodderomyces parapsilosis; microbial growth).
`CC1CCC(C(C)C)C(OC2=C(Cl)C(=O)c3ccccc3C2=O)C1` (centres unmarked) has an MIC of 12 µg/mL (≈ 34.6 µM) (Aspergillus niger; microbial growth).
